Results reported in ChEMBL document CHEMBL1130108, “Synthesis of nonhydrolyzable analogues of thiazole-4-carboxamide and benzamide adenine dinucleotide containing fluorine atom at the C2' of adenine nucleoside: induction of K562 differentiation and inosine monophosphate dehydrogenase inhibitory activity” (J Med Chem, 1997).
“And” between values parts separate entries of the source, which are not always exact repeats. Identical values can stand only once.

Key:
[1] = molecular target: Inosine-5'-monophosphate dehydrogenase 2 (Homo sapiens, UniProt P12268); test: The compound was assayed to determine the inhibitory activity against human Inosine-5'-monophosphate dehydrogenase 2
K562 [2] = test: The ability to induce differentiation in K562 cells was estimated by determining the fraction of benzidine positive cells converted following incubation with the compound.; assay type: functional, Homo sapiens
In short: (§1)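 K562 erythroleukemia cells incubated with analogue; differentiation scored as fraction of benzidine-positive cells; percent benzidine-positive cells normalized by dividing by the analogue concentration applied.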

K562 [3] = test: The concentration used to induce differentiation in K562 cells; assay type: functional, cell-based; conditions: Homo sapiens; in short: as §1
K562 [4] = test: Antiproliferative activity against K562 erythroid leukemic cells was determined.; assay type: functional, cell-based; conditions: Homo sapiens
[5] = Percentage of benzidine positive cells is divided by the concentration used.; assay type: functional; design: unit not given here; in short: as §1
K562 [6] = test: Antiproliferative activity against K562 erythroid leukemic cells was determined; NE=no effect; assay type: functional, cell-based, Homo sapiens
K562 [7] = test: The concentration used.; assay type: functional, cell-based; conditions: Homo sapiens; in short: as §1

Row | SMILES | IC50 [1] [nM] | IC50 (K562 [4]) [µM] | IC50 (K562 [6]) | Positive cells (K562 [2]) [%] | Concentration (K562 [3]) [µM] | Concentration [5] | Concentration (K562 [7]) [µM]
1 | NC(=O)c1csc([C@H]2O[C@@H](COP(=O)(O)OP(=O)(O)OC[C@H]3O[C@@H](n4cnc5c(N)ncnc54)[C@H](O)[C@@H]3O)[C@H](O)[C@@H]2O)n1 | – | 3.7 | – | 70 | 15 | – | –
2 | NC(=O)c1csc([C@@H]2O[C@H](COP(=O)(O)C(F)(F)P(=O)(O)OC[C@@H]3O[C@H](n4cnc5c(N)ncnc54)[C@@H](O)[C@H]3O)[C@@H](O)[C@H]2O)n1 | 300 | 11 | – | 48 | 14 | 3.4 | –
3 | NC(=O)c1csc([C@@H]2O[C@H](CO)[C@@H](O)[C@H]2O)n1 [TIAZOFURIN] | – | 3 | – | 80 | 15 | – | –
4 | NC(=O)c1csc([C@@H]2O[C@H](COP(=O)(O)OP(=O)(O)OC[C@@H]3O[C@H](n4cnc5c(N)ncnc54)[C@@H](O)[C@H]3F)[C@@H](O)[C@H]2O)n1 | 700 | 3.2 | – | 26 | 2.5 | 10.4 | –

Second part, led by results:

Row | IC50 [1] [nM] | IC50 (K562 [4]) [µM] | IC50 (K562 [6]) | SMILES | Positive cells (K562 [2]) [%] | Concentration (K562 [3]) [µM] | Concentration [5] | Concentration (K562 [7]) [µM]
5 | 800 | 13 | – | NC(=O)c1csc([C@@H]2O[C@H](COP(=O)(O)C(F)(F)P(=O)(O)OC[C@@H]3O[C@H](n4cnc5c(N)ncnc54)[C@H](F)[C@H]3O)[C@@H](O)[C@H]2O)n1 | 40 | 13 | 3.1 | –
6 | 2600 | 3.8 | – | NC(=O)c1csc([C@@H]2O[C@H](COP(=O)(O)OP(=O)(O)OC[C@@H]3O[C@H](n4cnc5c(N)ncnc54)[C@@H](F)[C@H]3O)[C@@H](O)[C@H]2O)n1 | 56 | 13 | 10.4 | –
7 | 175000 | – | Not Active | NC(=O)c1cccc([C@@H]2O[C@H](COP(=O)(O)CP(=O)(O)OC[C@@H]3O[C@H](n4cnc5c(N)ncnc54)[C@H](F)[C@H]3O)[C@@H](O)[C@H]2O)c1 | 9 | 75 | 0.1 | –
8 | 6000 | 70 | – | NC(=O)c1csc([C@@H]2O[C@H](COP(=O)(O)CP(=O)(O)OC[C@@H]3O[C@H](n4cnc5c(N)ncnc54)[C@H](F)[C@H]3O)[C@@H](O)[C@H]2O)n1 | 9.5 | 14 | 0.7 | –
9 | 800 | 68 | – | NC(=O)c1cccc([C@@H]2O[C@H](COP(=O)(O)CP(=O)(O)OC[C@@H]3O[C@H](n4cnc5c(N)ncnc54)[C@@H](O)[C@H]3O)[C@@H](O)[C@H]2O)c1 | – | 15 | 0.6 and 0.8 | 60
10 | 110 | 18 | – | NC(=O)c1csc([C@@H]2O[C@H](COP(=O)(O)CP(=O)(O)OC[C@@H]3O[C@H](n4cnc5c(N)ncnc54)[C@@H](O)[C@H]3O)[C@@H](O)[C@H]2O)n1 | 35 | 14.3 | – | –
